Data: ChEMBL document CHEMBL3588831, “Synthesis and in Vivo Evaluation of [123I]Melanin-Targeted Agents” (J Med Chem, 2015)

Tested on: not listed separately
Test: Retention time of the compound by HPLC method
Type: physicochemical
Settings: not given; call rule not given here

| Retention_time | Structure (SMILES) |
| --- | --- |
| 12.2 min | O=C(c1ccc2cccnc2n1)N1CCN(Cc2ccc([123I])cc2)CC1 |

Tested on: not listed separately
Test: Drug distribution in eyes of C57BL/6J mouse bearing mouse B16F0 cells at 18 to 20 MBq, iv measured over 72 hrs by SPECT imaging study
Type: ADME, organism-based, Eye
Settings: in vivo
How it was run: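 Female C57BL/6J mice (5–6 weeks) were inoculated s.c. on the left flank with 3 × 10^5 B16F0 cells in PBS and used after 11 days, with tumors 2–12 mm. Each received 18–20 MBq in 100 μL by lateral tail vein (n = 3 per tracer). Planar SPECT was done under isoflurane at 10–60 min, 3, 6, 24, 48 and 72 h. ROI pixel values were decay-corrected.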

| Drug uptake | Structure (SMILES) |
| --- | --- |
| Active | O=C(c1ccc2cccnc2n1)N1CCN(Cc2ccc([123I])cc2)CC1 |

Tested on: Mus musculus
Test: Biodistribution in tumor of C57BL/6J mouse bearing mouse B16F0 cells at 0.37 to 1.85 MBq, iv after 24 hrs by gamma counting method
Type: ADME, organism-based
Settings: in vivo
How it was run: (§1)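 Female C57BL/6J mice (5−6 weeks), s.c. inoculated on left flank with 3 × 10^5 B16F0 cells in Ca2+/Mg2+-free PBS, used 11 days later (tumors 2−12 mm). Radiotracer given via tail vein in 100 μL (~0.37 MBq for 1−24 h, 1.85 MBq for 48 h). Organs dissected, weighed, γ-counted, decay corrected. Expressed as % ID/g against injected-dose dilutions. Mean ± SEM, n = 5.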

| Drug uptake | Structure (SMILES) |
| --- | --- |
| 14.4 % ID/g | O=C(c1ccc2cccnc2n1)N1CCN(Cc2ccc([123I])cc2)CC1 |

Tested on: Mus musculus
Test: Biodistribution in eyes of C57BL/6J mouse bearing mouse B16F0 cells at 0.37 to 1.85 MBq, iv after 3 hrs by gamma counting method
Type: ADME, organism-based, Eye
Settings: in vivo
How it was run: as §1

| Drug uptake | Structure (SMILES) |
| --- | --- |
| 36 % ID/g | O=C(c1ccc2cccnc2n1)N1CCN(Cc2ccc([123I])cc2)CC1 |

Tested on: Mus musculus
Test: Biodistribution in eyes of C57BL/6J mouse bearing mouse B16F0 cells at 0.37 to 1.85 MBq, iv after 6 hrs by gamma counting method
Type: ADME, organism-based, Eye
Settings: in vivo
How it was run: as §1

| Drug uptake | Structure (SMILES) |
| --- | --- |
| 37.2 % ID/g | O=C(c1ccc2cccnc2n1)N1CCN(Cc2ccc([123I])cc2)CC1 |

Tested on: Mus musculus
Test: Biodistribution in eyes of C57BL/6J mouse bearing mouse B16F0 cells at 0.37 to 1.85 MBq, iv after 48 hrs by gamma counting method
Type: ADME, organism-based, Eye
Settings: in vivo
How it was run: as §1

| Drug uptake | Structure (SMILES) |
| --- | --- |
| 31.6 % ID/g | O=C(c1ccc2cccnc2n1)N1CCN(Cc2ccc([123I])cc2)CC1 |

Tested on: Mus musculus
Test: Biodistribution in large gastrointestinal tract of C57BL/6J mouse bearing mouse B16F0 cells at 0.37 to 1.85 MBq, iv after 24 hrs by gamma counting method
Type: ADME, organism-based, Large intestine
Settings: in vivo
How it was run: as §1

| Drug uptake | Structure (SMILES) |
| --- | --- |
| 1.4 % ID/g | O=C(c1ccc2cccnc2n1)N1CCN(Cc2ccc([123I])cc2)CC1 |

Tested on: Mus musculus
Test: Biodistribution in large gastrointestinal tract of C57BL/6J mouse bearing mouse B16F0 cells at 0.37 to 1.85 MBq, iv after 48 hrs by gamma counting method
Type: ADME, organism-based
Settings: in vivo
How it was run: as §1

| Drug uptake | Structure (SMILES) |
| --- | --- |
| 0.3 % ID/g | O=C(c1ccc2cccnc2n1)N1CCN(Cc2ccc([123I])cc2)CC1 |

Tested on: Mus musculus
Test: Biodistribution in small gastrointestinal tract of C57BL/6J mouse bearing mouse B16F0 cells at 0.37 to 1.85 MBq, iv after 6 hrs by gamma counting method
Type: ADME, organism-based, Small intestine
Settings: in vivo
How it was run: as §1

| Drug uptake | Structure (SMILES) |
| --- | --- |
| 6.1 % ID/g | O=C(c1ccc2cccnc2n1)N1CCN(Cc2ccc([123I])cc2)CC1 |

Tested on: Mus musculus
Test: Biodistribution in small gastrointestinal tract of C57BL/6J mouse bearing mouse B16F0 cells at 0.37 to 1.85 MBq, iv after 16 hrs by gamma counting method
Type: ADME, organism-based, Small intestine
Settings: in vivo
How it was run: as §1

| Drug uptake | Structure (SMILES) |
| --- | --- |
| 1.3 % ID/g | O=C(c1ccc2cccnc2n1)N1CCN(Cc2ccc([123I])cc2)CC1 |

Tested on: Mus musculus
Test: Biodistribution in small gastrointestinal tract of C57BL/6J mouse bearing mouse B16F0 cells at 0.37 to 1.85 MBq, iv after 24 hrs by gamma counting method
Type: ADME, organism-based, Small intestine
Settings: in vivo
How it was run: as §1

| Drug uptake | Structure (SMILES) |
| --- | --- |
| 0.9 % ID/g | O=C(c1ccc2cccnc2n1)N1CCN(Cc2ccc([123I])cc2)CC1 |

Tested on: Mus musculus
Test: Biodistribution in small gastrointestinal tract of C57BL/6J mouse bearing mouse B16F0 cells at 0.37 to 1.85 MBq, iv after 48 hrs by gamma counting method
Type: ADME, organism-based
Settings: in vivo
How it was run: as §1

| Drug uptake | Structure (SMILES) |
| --- | --- |
| 0.2 % ID/g | O=C(c1ccc2cccnc2n1)N1CCN(Cc2ccc([123I])cc2)CC1 |

Tested on: Mus musculus
Test: Biodistribution in thyroid gland of C57BL/6J mouse bearing mouse B16F0 cells at 0.37 to 1.85 MBq, iv after 3 hrs by gamma counting method
Type: ADME, organism-based
Settings: in vivo
How it was run: as §1

| Drug uptake | Structure (SMILES) |
| --- | --- |
| 2.2 % ID/g | O=C(c1ccc2cccnc2n1)N1CCN(Cc2ccc([123I])cc2)CC1 |

Tested on: Mus musculus
Test: Biodistribution in thyroid gland of C57BL/6J mouse bearing mouse B16F0 cells at 0.37 to 1.85 MBq, iv after 6 hrs by gamma counting method
Type: ADME, organism-based
Settings: in vivo
How it was run: as §1

| Drug uptake | Structure (SMILES) |
| --- | --- |
| 3.5 % ID/g | O=C(c1ccc2cccnc2n1)N1CCN(Cc2ccc([123I])cc2)CC1 |

Tested on: Mus musculus
Test: Biodistribution in thyroid gland of C57BL/6J mouse bearing mouse B16F0 cells at 0.37 to 1.85 MBq, iv after 16 hrs by gamma counting method
Type: ADME, organism-based
Settings: in vivo
How it was run: as §1

| Drug uptake | Structure (SMILES) |
| --- | --- |
| 1.6 % ID/g | O=C(c1ccc2cccnc2n1)N1CCN(Cc2ccc([123I])cc2)CC1 |

Tested on: Spleen
Test: Biodistribution in spleen of C57BL/6J mouse bearing mouse B16F0 cells at 0.37 to 1.85 MBq, iv after 1 hr by gamma counting method
Type: ADME, organism-based
Settings: in vivo
How it was run: as §1

| Drug uptake | Structure (SMILES) |
| --- | --- |
| 2.6 % ID/g | O=C(c1ccc2cccnc2n1)N1CCN(Cc2ccc([123I])cc2)CC1 |

Tested on: Liver
Test: Biodistribution in liver of C57BL/6J mouse bearing mouse B16F0 cells at 0.37 to 1.85 MBq, iv after 16 hrs by gamma counting method
Type: ADME, organism-based
Settings: in vivo
How it was run: as §1

| Drug uptake | Structure (SMILES) |
| --- | --- |
| 2.4 % ID/g | O=C(c1ccc2cccnc2n1)N1CCN(Cc2ccc([123I])cc2)CC1 |

Tested on: Kidney
Test: Biodistribution in kidney of C57BL/6J mouse bearing mouse B16F0 cells at 0.37 to 1.85 MBq, iv after 1 hr by gamma counting method
Type: ADME, organism-based
Settings: in vivo
How it was run: as §1

| Drug uptake | Structure (SMILES) |
| --- | --- |
| 7.5 % ID/g | O=C(c1ccc2cccnc2n1)N1CCN(Cc2ccc([123I])cc2)CC1 |

Tested on: Kidney
Test: Biodistribution in kidney of C57BL/6J mouse bearing mouse B16F0 cells at 0.37 to 1.85 MBq, iv after 3 hrs by gamma counting method
Type: ADME, organism-based
Settings: in vivo
How it was run: as §1

| Drug uptake | Structure (SMILES) |
| --- | --- |
| 6.2 % ID/g | O=C(c1ccc2cccnc2n1)N1CCN(Cc2ccc([123I])cc2)CC1 |

Tested on: Kidney
Test: Biodistribution in kidney of C57BL/6J mouse bearing mouse B16F0 cells at 0.37 to 1.85 MBq, iv after 16 hrs by gamma counting method
Type: ADME, organism-based
Settings: in vivo
How it was run: as §1

| Drug uptake | Structure (SMILES) |
| --- | --- |
| 1.6 % ID/g | O=C(c1ccc2cccnc2n1)N1CCN(Cc2ccc([123I])cc2)CC1 |

Tested on: Kidney
Test: Biodistribution in kidney of C57BL/6J mouse bearing mouse B16F0 cells at 0.37 to 1.85 MBq, iv after 24 hrs by gamma counting method
Type: ADME, organism-based
Settings: in vivo
How it was run: as §1

| Drug uptake | Structure (SMILES) |
| --- | --- |
| 1.4 % ID/g | O=C(c1ccc2cccnc2n1)N1CCN(Cc2ccc([123I])cc2)CC1 |

Tested on: Kidney
Test: Biodistribution in kidney of C57BL/6J mouse bearing mouse B16F0 cells at 0.37 to 1.85 MBq, iv after 48 hrs by gamma counting method
Type: ADME, organism-based
Settings: in vivo
How it was run: as §1

| Drug uptake | Structure (SMILES) |
| --- | --- |
| 0.5 % ID/g | O=C(c1ccc2cccnc2n1)N1CCN(Cc2ccc([123I])cc2)CC1 |

Tested on: not listed separately
Test: Ratio of AUC in tumor to skin of C57BL/6J mouse bearing mouse B16F0 cells at 0.37 to 1.85 MBq, iv by gamma counting method
Type: ADME, organism-based
Settings: in vivo
How it was run: (§2)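 Biodistribution in B16F0-bearing C57BL/6J mice given i.v. tail-vein tracer (~0.37 MBq for 1–24 h, 1.85 MBq for 48 h). Sacrifice at 1, 3, 6, 16, 24 and 48 h, then organs dissected, weighed and γ-counted as decay-corrected % ID/g. Tumor AUC divided by each organ AUC; mean of ratios ± SEM, n = 5.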

| Ratio | Structure (SMILES) |
| --- | --- |
| 45.3 | O=C(c1ccc2cccnc2n1)N1CCN(Cc2ccc([123I])cc2)CC1 |

Tested on: not listed separately
Test: Ratio of AUC in tumor to bone of C57BL/6J mouse bearing mouse B16F0 cells at 0.37 to 1.85 MBq, iv by gamma counting method
Type: ADME, organism-based
Settings: in vivo
How it was run: as §2

| Ratio | Structure (SMILES) |
| --- | --- |
| 44 | O=C(c1ccc2cccnc2n1)N1CCN(Cc2ccc([123I])cc2)CC1 |

Tested on: not listed separately
Test: Ratio of AUC in tumor to gastrointestinal tract of C57BL/6J mouse bearing mouse B16F0 cells at 0.37 to 1.85 MBq, iv by gamma counting method
Type: ADME, organism-based
Settings: in vivo
How it was run: as §2

| Ratio | Structure (SMILES) |
| --- | --- |
| 5.5 | O=C(c1ccc2cccnc2n1)N1CCN(Cc2ccc([123I])cc2)CC1 |

Tested on: not listed separately
Test: Stability in eyes of C57BL/6J mouse bearing mouse B16F0 cells assessed as intact parent compound level at 0.37 to 1.85 MBq, iv after 3 hrs by radio-HPLC and radio-TLC method
Type: ADME, organism-based, Eye
Settings: in the assay text read “20 MBq” for “0.37 to 1.85 MBq”, read-out: Stability
How it was run: (§3)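 Tumor-bearing C57BL/6J mice were sampled 3 and 24 h after i.v. tracer. Tissue was sonicated in CH3CN/water (3:2) with cold iodo standard and KI, then centrifuged. Urine was diluted and spiked; plasma was spiked, with CH3CN precipitation for TLC. Intact fraction came from silica radio-TLC (spot matching standard Rf) and radio-HPLC with precolumn/C18 column switching.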

| remaining at 3 h | Structure (SMILES) |
| --- | --- |
| 60% | O=C(c1ccc2cccnc2n1)N1CCN(Cc2ccc([123I])cc2)CC1 |

Tested on: not listed separately
Test: Stability in eyes of C57BL/6J mouse bearing mouse B16F0 cells assessed as intact parent compound level at 0.37 to 1.85 MBq, iv after 24 hrs by radio-HPLC and radio-TLC method
Type: ADME, organism-based, Eye
Settings: in the assay text read “20 MBq” for “0.37 to 1.85 MBq”, read-out: Stability
How it was run: as §3

| remaining at 24 h | Structure (SMILES) |
| --- | --- |
| 35% | O=C(c1ccc2cccnc2n1)N1CCN(Cc2ccc([123I])cc2)CC1 |

Tested on: Plasma
Test: Stability in plasma of C57BL/6J mouse bearing mouse B16F0 cells assessed as drug degradation at 0.37 to 1.85 MBq, iv after 24 hrs by radio-HPLC and radio-TLC method
Type: ADME, organism-based
Settings: in vivo, in the assay text read “20 MBq” for “0.37 to 1.85 MBq”
How it was run: as §3

| Stability | Structure (SMILES) |
| --- | --- |
| Unstable | O=C(c1ccc2cccnc2n1)N1CCN(Cc2ccc([123I])cc2)CC1 |
